Bounds are passed on as bounds.

One may read the inhibition as the relative decrease from the control value, in per cent. One may read the IC50 as the concentration at which inhibition is half-maximal. A lower IC50 goes with greater potency in that assay.

Assay [1] has as its system HL-60. The assay is described as follows: Inhibition of attachment of HL60 cells to P-selectin at 109 uM after 5 mins. Type of assay: functional. Conditions: Homo sapiens, HL-60, 5 min. The essentials:
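Dishes coated with E- or P-selectin/Fc chimera, blocked with BSA, mounted in a parallel flow chamber run recirculating; HL-60 cells at 2.4 million/mL final. Mean inhibition as % of vehicle control from mean cells/field of at least two independent experiments.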

Assay [2] concerns the target T1, L-selectin (Homo sapiens, UniProt P14151).
T1 sequence (P14151 whole entry): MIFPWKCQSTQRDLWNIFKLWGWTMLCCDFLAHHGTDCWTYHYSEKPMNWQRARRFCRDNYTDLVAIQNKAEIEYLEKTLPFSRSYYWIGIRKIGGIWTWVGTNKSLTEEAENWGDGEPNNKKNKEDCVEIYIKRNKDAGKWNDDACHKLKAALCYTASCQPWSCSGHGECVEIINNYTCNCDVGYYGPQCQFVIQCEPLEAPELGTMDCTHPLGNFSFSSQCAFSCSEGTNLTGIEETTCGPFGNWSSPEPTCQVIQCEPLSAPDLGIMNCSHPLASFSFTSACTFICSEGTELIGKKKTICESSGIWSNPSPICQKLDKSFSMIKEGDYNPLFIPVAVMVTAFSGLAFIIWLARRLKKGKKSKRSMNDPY
Briefly: Inhibition of human L-selectin after 2 hrs. In short, it runs like this:
(§1)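 Biotinylated sLeX-tyrosine sulfate polyacrylamide complexed with streptavidin-peroxidase added with compound at varying concentrations (HEPES pH 7.4, 1 mM CaCl2, 1% DMSO), 2 h 37 °C. TMB read-out, OD 450 vs 620 nm.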

The subject of assay [3] is HL-60. The assay is described as follows: Inhibition of attachment of HL60 cells to E-selectin at 109 uM after 5 mins. Conditions: Homo sapiens, HL-60, 5 min. Type of assay: functional. The essentials:
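Dishes coated with E- or P-selectin/Fc chimera, blocked with BSA, mounted in a parallel flow chamber run recirculating; HL-60 cells at 2.4 million/mL final. Cells attached after 5 min continuous flow at calculated shear 1 dyn/cm², with 109 µM compound or DMSO vehicle, counted in five low power fields. Mean inhibition as % of vehicle control from mean cells/field of at least two independent experiments.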

Assay [4] has as its target T2, E-selectin (Homo sapiens, UniProt P16581).
T2 sequence (P16581 whole entry): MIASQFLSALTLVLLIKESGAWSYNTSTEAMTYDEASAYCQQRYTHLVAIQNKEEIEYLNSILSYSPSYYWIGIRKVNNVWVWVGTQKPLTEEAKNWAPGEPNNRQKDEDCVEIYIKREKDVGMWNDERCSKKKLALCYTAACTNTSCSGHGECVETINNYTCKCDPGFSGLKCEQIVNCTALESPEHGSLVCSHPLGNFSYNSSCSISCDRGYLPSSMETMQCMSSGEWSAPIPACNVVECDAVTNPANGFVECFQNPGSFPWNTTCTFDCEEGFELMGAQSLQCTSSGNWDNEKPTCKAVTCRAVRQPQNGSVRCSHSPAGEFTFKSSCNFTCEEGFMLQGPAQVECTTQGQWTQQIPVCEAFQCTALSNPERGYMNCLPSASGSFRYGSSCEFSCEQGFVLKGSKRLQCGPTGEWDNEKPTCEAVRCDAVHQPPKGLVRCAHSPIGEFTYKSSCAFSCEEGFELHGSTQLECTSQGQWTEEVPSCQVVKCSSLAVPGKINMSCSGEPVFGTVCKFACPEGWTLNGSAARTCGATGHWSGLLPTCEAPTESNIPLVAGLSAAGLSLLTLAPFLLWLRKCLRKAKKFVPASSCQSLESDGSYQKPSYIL
Briefly: Inhibition of human E-selectin after 2 hrs. The essentials:
as §1

The target of assay [5] is T3, P-selectin (Homo sapiens, UniProt P16109).
T3 sequence (P16109 whole entry): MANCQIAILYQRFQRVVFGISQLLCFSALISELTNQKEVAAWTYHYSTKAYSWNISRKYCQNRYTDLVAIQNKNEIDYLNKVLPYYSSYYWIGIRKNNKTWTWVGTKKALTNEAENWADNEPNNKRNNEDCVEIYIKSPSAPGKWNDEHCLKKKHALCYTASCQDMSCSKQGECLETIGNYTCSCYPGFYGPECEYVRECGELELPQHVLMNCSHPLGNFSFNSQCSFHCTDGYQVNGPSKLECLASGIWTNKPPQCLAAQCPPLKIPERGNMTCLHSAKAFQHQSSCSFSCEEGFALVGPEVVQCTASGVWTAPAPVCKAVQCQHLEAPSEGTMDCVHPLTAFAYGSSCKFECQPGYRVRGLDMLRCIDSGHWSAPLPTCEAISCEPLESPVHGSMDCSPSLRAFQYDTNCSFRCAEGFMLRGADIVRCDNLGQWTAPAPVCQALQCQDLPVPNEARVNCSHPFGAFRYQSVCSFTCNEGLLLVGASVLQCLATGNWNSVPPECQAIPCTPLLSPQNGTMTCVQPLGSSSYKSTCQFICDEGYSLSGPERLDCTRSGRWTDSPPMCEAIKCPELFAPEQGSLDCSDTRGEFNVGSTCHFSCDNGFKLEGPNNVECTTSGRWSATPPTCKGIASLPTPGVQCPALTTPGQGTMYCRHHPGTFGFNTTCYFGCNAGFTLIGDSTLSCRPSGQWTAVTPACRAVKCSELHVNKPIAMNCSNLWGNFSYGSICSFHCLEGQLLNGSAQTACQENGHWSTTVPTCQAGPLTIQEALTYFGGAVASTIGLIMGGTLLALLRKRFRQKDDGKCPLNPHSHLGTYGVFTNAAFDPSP
Briefly: Inhibition of human P-selectin after 2 hrs. The essentials: as §1

Consider `O=C(O)Cc1cccc(-c2cc(CCCCCCc3ccc(O[C@H]4O[C@H](CO)[C@@H](O)[C@H](O)[C@@H]4O)c(-c4cccc(CC(=O)O)c4)c3)ccc2O[C@H]2O[C@H](CO)[C@@H](O)[C@H](O)[C@@H]2O)c1` [BIMOSIAMOSE], for which the results for the inhibition at 109 µM in assay [1] and in assay [3] were 50% and 28%, respectively. This compound gave a 50% inhibitory concentration (IC50) in assay [2] of over 500 µM.
For the compound `O=C(O)Cc1ccc(-c2cccc(NC(=O)c3cccc(-c4ccc(O)c(O)c4O)c3)c2)s1`, the IC50 in assay [4] was found to be 15.7 µM; in assay [5], 0.74 µM; in assay [2], 1.1 µM. The inhibition at 109 µM was found to be 93% in assay [1] and 58% in assay [3].
The corresponding values for `O=C(O)Cc1ccc(-c2ccccc2NC(=O)c2ccc(-c3ccc(O)c(O)c3O)cc2)s1` are 48 µM, 1.1 µM, 1.6 µM, 58% and 33%.
On to `Cc1ccc(C(=O)O)cc1NC(=O)CCc1cc(O)c(O)c(O)c1`, for which the IC50 was found to be 2.9 µM in assay [5] and 4.2 µM in assay [2].
Consider `O=C(O)Cc1cccc(-c2ccccc2O[C@H]2O[C@H](CO)[C@@H](O)[C@H](O)[C@@H]2O)c1`, for which the half-inhibitory concentration (IC50) in assay [4], in assay [5] and in assay [2] was over 500 µM in each case. Further, testing at 109 µM in assay [3] gave an inhibition of 34%.
As for `O=C(O)Cc1ccc(-c2ccccc2NC(=O)c2cccc(-c3ccc(O)c(O)c3O)c2)s1`, the inhibition at 109 µM in assay [1] came out at 55%; in assay [3], 61%.
`O=C(O)Cc1ccc(-c2ccccc2NC(=O)Cc2ccc(O)c(O)c2O)s1` gave a half-inhibitory concentration (IC50) in assay [4] of over 500 µM. This compound registered an inhibition at 109 µM in assay [3] of 26%.
Consider `O=C(CCc1cc(O)c(O)c(O)c1)Nc1cccc(C(=O)O)c1`, for which the values for the IC50 in assay [4], in assay [5] and in assay [2] were 18.7 µM, 19.6 µM and 46.6 µM, respectively.
In the case of `O=C(O)Cc1ccc(-c2ccccc2NC(=O)Cc2cccc(-c3ccc(O)c(O)c3O)c2)s1`, the concentration for half-maximal inhibition (IC50) was over 500 µM in assay [4], 3.6 µM in assay [5] and 9.7 µM in assay [2]. For the same compound, in assay [1], 109 µM produced 58% inhibition.
Regarding `O=C(O)Cc1ccc(-c2ccccc2NC(=O)c2ccccc2-c2cc(O)c(O)c(O)c2)s1`, the half-maximal inhibitory concentration (IC50) in assay [4] was 114 µM; in assay [5], 212 µM; in assay [2], 244 µM. The same compound displayed an inhibition at 109 µM in assay [1] of 25%.
Consider `O=C(O)Cc1ccc(-c2ccccc2NC(=O)c2cccc(-c3cc(O)c(O)c(O)c3)c2)s1`, for which the IC50 in assay [4] was over 500 µM; in assay [5], 21.8 µM; in assay [2] it was 37.6 µM. Moreover, the figures for the inhibition at 109 µM in assay [1] and in assay [3] were 45% and 32%, respectively.
`O=C(O)Cc1cccc(NC(=O)CCc2cc(O)c(O)c(O)c2)c1`: in assay [3], testing at 109 µM gave an inhibition of 19%.
`CC(=O)N[C@H]1[C@H]([C@H](O)[C@H](O)CO)O[C@@](O[C@H]2[C@@H](O)[C@@H](CO)O[C@@H](O[C@@H]([C@H](O[C@@H]3O[C@@H](C)[C@@H](O)[C@@H](O)[C@@H]3O)[C@H](C=O)NC(C)=O)[C@H](O)CO)[C@@H]2O)(C(=O)O)C[C@@H]1O` [SIALYL LEWIS X]: the IC50 in assay [4] is 134 µM; in assay [5], over 4000 µM; in assay [2], over 4000 µM. This compound also came in with an inhibition at 109 µM in assay [3] of 32%.
With `O=C(O)Cc1ccc(-c2ccccc2NC(=O)/C=C/c2cc(O)c(O)c(O)c2)s1`, the half-maximal inhibitory concentration (IC50) in assay [4] was determined as 48.6 µM; in assay [5], 19.5 µM; in assay [2] it was 21.3 µM. The results for the inhibition at 109 µM in assay [1] and in assay [3] were 23% and 28%, respectively.
On the same counts, the results for `Cc1ccc(C(=O)O)cc1NC(=O)Cc1cc(O)c(O)c(O)c1` are over 500 µM, 42.8 µM, 64.5 µM, 24% and 22%.
For the compound `O=C(CCc1cc(O)c(O)c(O)c1)N[C@H]1CC[C@H](C(=O)O)CC1`, the concentration for half-maximal inhibition (IC50) in assay [4] was 3.1 µM; in assay [5] it was 3.4 µM; in assay [2], 5.7 µM.
On the same counts, the results for `O=C(O)Cc1ccc(-c2ccccc2NC(=O)CCCc2cc(O)c(O)c(O)c2)s1` are 52.4 µM, 53.9 µM and 105 µM.
For `O=C(O)Cc1ccc(-c2ccccc2NC(=O)CCc2cc(O)c(O)c(O)c2)s1`, the half-maximal inhibitory concentration (IC50) was determined as 41.9 µM in assay [4], 10.2 µM in assay [5] and 13.6 µM in assay [2]. In addition, the inhibition at 109 µM stood at 11% in assay [1] and 35% in assay [3].
On to `O=C(O)Cc1cccc(-c2ccccc2NC(=O)Cc2cc(O)c(O)c(O)c2)c1`, for which the inhibition at 109 µM stood at 22% in assay [1] and 18% in assay [3].
Turning to `O=C(O)c1ccc(O)c(O)c1O`, the results for the IC50 in assay [4] and in assay [2] were over 500 µM and 15.2 µM, respectively.
Consider `O=C(O)Cc1cccc(-c2ccccc2NC(=O)CCCNC(=O)c2cc(O)c(O)c(O)c2)c1`, for which the 50% inhibitory concentration (IC50) in assay [4] was over 500 µM; in assay [5], 57.2 µM; in assay [2] it was 154 µM. The same compound yielded an inhibition at 109 µM in assay [3] of 29%.
For `O=C(O)Cc1ccc(-c2ccc(NC(=O)c3cccc(-c4ccc(O)c(O)c4O)c3)cc2)s1`, the half-inhibitory concentration (IC50) stood at 9.7 µM in assay [4], 0.57 µM in assay [5] and 0.79 µM in assay [2]. The inhibition at 109 µM in assay [1] is 83%; in assay [3], 47%.
The compound `O=C(O)Cc1cccc(NC(=O)Cc2cc(O)c(O)c(O)c2)c1` gave an IC50 in assay [2] of over 500 µM. Besides, at 109 µM the inhibition in assay [3] was 27%.
As for `O=C(O)Cc1ccc(-c2ccccc2NC(=O)/C=C/c2ccc(O)c(O)c2O)s1`, the half-maximal inhibitory concentration (IC50) in assay [4] amounted to 57.2 µM; in assay [5] it was 3.4 µM; in assay [2] it was 4.3 µM. In assay [1], this compound gave an inhibition at 109 µM of 56%.
Take `O=C(CCc1cc(O)c(O)c(O)c1)NCc1ccc(C(=O)O)cc1`: the inhibition at 109 µM in assay [1] and in assay [3] was 21% each time.
Take `O=C(O)c1cc(O)c(O)c(O)c1` [GALLIC ACID]: the values for the 50% inhibitory concentration (IC50) in assay [4], in assay [5] and in assay [2] were over 500 µM, 19.1 µM and 27.6 µM, respectively.
Turning to `Cc1c(NC(=O)Cc2cc(O)c(O)c(O)c2)cccc1C(=O)O`, the concentration for half-maximal inhibition (IC50) in assay [5] and in assay [2] was over 500 µM throughout. For the same compound, the inhibition at 109 µM in assay [3] was found to be 19%.
In the case of `O=C(O)Cc1ccc(-c2ccccc2NC(=O)CCc2ccc(O)c(O)c2O)s1`, the IC50 in assay [4] is over 500 µM; in assay [5] it was 28.6 µM; in assay [2], 85.8 µM.
On the same counts, the results for `Cc1cc(O)c(O)c(O)c1` are 31.7 µM, 31.8 µM and 38.5 µM.
For `O=C(Cc1cc(O)c(O)c(O)c1)NCc1ccc(C(=O)O)cc1`, the inhibition at 109 µM in assay [1] was determined as 20%; in assay [3], 16%.

Source of the values: ChEMBL document CHEMBL1142933, “Rational design of novel, potent small molecule pan-selectin antagonists” (J Med Chem, 2007).
